# Assay results: ChEMBL document CHEMBL3826943, “Design, synthesis and evaluation of 6-aryl-indenoisoquinolone derivatives dual targeting ERα and VEGFR-2 as anti-breast cancer agents” (Eur J Med Chem, 2016)
# Test system: HUVEC
# Assay: Antiangiogenic activity in HUVEC assessed as inhibition of cell proliferation incubated for 48 hrs by MTT assay
# Assay type: functional, cell-based
# Conditions: Homo sapiens; call rule not given here
# Summary of the method: (§1)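 Cells kept in RPMI1640 with 10% FBS, penicillin/streptomycin, 37 °C, 5% CO2. Seeded at 1×10^5/mL, allowed 24 h, then exposed to compound at 1×10^-4, 1×10^-5, 1×10^-6 and 1×10^-7 mol/L for 48 h; controls got medium with 1% DMSO. MTT added for 4 h in the dark, formazan dissolved in DMSO, absorbance at 490 nm used for IC50.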
row,Structure (SMILES),IC50
1,COc1ccc2c(c1)C(=O)c1c-2n(-c2ccc(OCCN3CCOCC3)cc2)c(=O)c2cc(OC)ccc12,> 100 µM
2,O=C1c2cc(O)ccc2-c2c1c1ccc(O)cc1c(=O)n2-c1ccc(OCCN2CCOCC2)cc1,> 100 µM
3,CCN(CC)CCNC(=O)c1c(C)[nH]c(/C=C2\C(=O)Nc3ccc(F)cc32)c1C [SUNITINIB],0.8 µM
4,COc1ccc2c(c1)C(=O)c1c-2n(-c2ccc(OCCCN3CCCCC3)cc2)c(=O)c2cc(OC)ccc12,> 100 µM
5,COc1ccc2c(c1)C(=O)c1c-2n(-c2ccc(OCCCN3CCCC3)cc2)c(=O)c2cc(OC)ccc12,5.1 µM
6,CCN(CC)CCOc1ccc(-n2c3c(c4ccc(OC)cc4c2=O)C(=O)c2cc(OC)ccc2-3)cc1,11.4 µM
7,CCN(CC)CCOc1ccc(-n2c3c(c4ccc(O)cc4c2=O)C(=O)c2cc(O)ccc2-3)cc1,1.8 µM
8,CCN(CC)CCCOc1ccc(-n2c3c(c4ccc(OC)cc4c2=O)C(=O)c2cc(OC)ccc2-3)cc1,16 µM
9,CN1CCN(CCOc2ccc(-n3c4c(c5ccc(O)cc5c3=O)C(=O)c3cc(O)ccc3-4)cc2)CC1,1.1 µM

# Test system: MDA-MB-231
# Assay: Antiproliferative activity against human MDA-MB-231 cells incubated for 48 hrs by MTT assay
# Assay type: functional, cell-based
# Conditions: MDA-MB-231, 48 h
# Summary of the method: as §1
row,Structure (SMILES),IC50
1,CC/C(=C(\c1ccccc1)c1ccc(OCCN(C)C)cc1)c1ccccc1 [TAMOXIFEN],13.9 µM
2,O=C1c2cc(O)ccc2-c2c1c1ccc(O)cc1c(=O)n2-c1ccc(OCCN2CCOCC2)cc1,> 100 µM
3,CCN(CC)CCOc1ccc(-n2c3c(c4ccc(O)cc4c2=O)C(=O)c2cc(O)ccc2-3)cc1,1 µM

# Further lines, results first:
row,IC50,Structure (SMILES)
1,> 100 µM,COc1ccc2c(c1)C(=O)c1c-2n(-c2ccc(OCCN3CCOCC3)cc2)c(=O)c2cc(OC)ccc12
2,21.7 µM,COc1ccc2c(c1)C(=O)c1c-2n(-c2ccc(OCCCN3CCCCC3)cc2)c(=O)c2cc(OC)ccc12
3,3 µM,COc1ccc2c(c1)C(=O)c1c-2n(-c2ccc(OCCCN3CCCC3)cc2)c(=O)c2cc(OC)ccc12
4,1.3 µM,CCN(CC)CCOc1ccc(-n2c3c(c4ccc(OC)cc4c2=O)C(=O)c2cc(OC)ccc2-3)cc1
5,1.5 µM,CCN(CC)CCCOc1ccc(-n2c3c(c4ccc(OC)cc4c2=O)C(=O)c2cc(OC)ccc2-3)cc1
6,4.1 µM,CN1CCN(CCOc2ccc(-n3c4c(c5ccc(O)cc5c3=O)C(=O)c3cc(O)ccc3-4)cc2)CC1

# Target: T1, Estrogen receptor (Homo sapiens, UniProt P03372)
# T1 sequence (P03372 whole entry): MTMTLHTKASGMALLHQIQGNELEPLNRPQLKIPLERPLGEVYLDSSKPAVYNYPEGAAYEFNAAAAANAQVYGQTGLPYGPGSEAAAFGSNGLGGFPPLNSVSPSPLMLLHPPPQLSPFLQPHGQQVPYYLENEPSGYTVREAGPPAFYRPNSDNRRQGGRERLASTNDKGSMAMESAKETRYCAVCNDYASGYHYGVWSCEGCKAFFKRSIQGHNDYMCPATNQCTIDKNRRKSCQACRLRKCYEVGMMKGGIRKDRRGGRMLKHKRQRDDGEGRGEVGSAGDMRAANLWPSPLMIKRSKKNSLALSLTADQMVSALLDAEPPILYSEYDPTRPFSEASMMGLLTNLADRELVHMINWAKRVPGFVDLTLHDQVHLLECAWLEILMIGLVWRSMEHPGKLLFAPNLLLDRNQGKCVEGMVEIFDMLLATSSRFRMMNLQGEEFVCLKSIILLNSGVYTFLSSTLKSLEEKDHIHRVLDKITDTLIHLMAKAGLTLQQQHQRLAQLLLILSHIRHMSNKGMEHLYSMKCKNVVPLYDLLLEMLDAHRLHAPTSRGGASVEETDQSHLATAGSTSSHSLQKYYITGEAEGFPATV
# Assay: Displacement of fluorescein-labeled estrogen ligand from recombinant ER-alpha (unknown origin) incubated for 2 hrs by fluorescence polarization assay
# Conditions: not given
row,Structure (SMILES),IC50
1,O=C1c2cc(O)ccc2-c2c1c1ccc(O)cc1c(=O)n2-c1ccc(OCCN2CCOCC2)cc1,19.8 µM
2,CCN(CC)CCOc1ccc(-n2c3c(c4ccc(O)cc4c2=O)C(=O)c2cc(O)ccc2-3)cc1,6.7 µM

# The next lines start with the values.
row,IC50,Structure (SMILES)
1,> 100 µM,COc1ccc2c(c1)C(=O)c1c-2n(-c2ccc(OCCN3CCOCC3)cc2)c(=O)c2cc(OC)ccc12
2,38.3 µM,COc1ccc2c(c1)C(=O)c1c-2n(-c2ccc(OCCCN3CCCCC3)cc2)c(=O)c2cc(OC)ccc12
3,40.3 µM,COc1ccc2c(c1)C(=O)c1c-2n(-c2ccc(OCCCN3CCCC3)cc2)c(=O)c2cc(OC)ccc12
4,18.7 µM,CCN(CC)CCOc1ccc(-n2c3c(c4ccc(OC)cc4c2=O)C(=O)c2cc(OC)ccc2-3)cc1
5,39.8 µM,CCN(CC)CCCOc1ccc(-n2c3c(c4ccc(OC)cc4c2=O)C(=O)c2cc(OC)ccc2-3)cc1
6,10.6 µM,CN1CCN(CCOc2ccc(-n3c4c(c5ccc(O)cc5c3=O)C(=O)c3cc(O)ccc3-4)cc2)CC1

# Test system: Ishikawa
# Assay: Antiproliferative activity against human Ishikawa cells incubated for 48 hrs by MTT assay
# Assay type: functional, cell-based
# Conditions: not given
# Summary of the method: as §1
row,Structure (SMILES),IC50
1,CC/C(=C(\c1ccccc1)c1ccc(OCCN(C)C)cc1)c1ccccc1 [TAMOXIFEN],6 µM
2,COc1ccc2c(c1)C(=O)c1c-2n(-c2ccc(OCCN3CCOCC3)cc2)c(=O)c2cc(OC)ccc12,> 100 µM
3,O=C1c2cc(O)ccc2-c2c1c1ccc(O)cc1c(=O)n2-c1ccc(OCCN2CCOCC2)cc1,> 100 µM
4,COc1ccc2c(c1)C(=O)c1c-2n(-c2ccc(OCCCN3CCCCC3)cc2)c(=O)c2cc(OC)ccc12,4.5 µM
5,COc1ccc2c(c1)C(=O)c1c-2n(-c2ccc(OCCCN3CCCC3)cc2)c(=O)c2cc(OC)ccc12,12.8 µM
6,CCN(CC)CCOc1ccc(-n2c3c(c4ccc(OC)cc4c2=O)C(=O)c2cc(OC)ccc2-3)cc1,6.7 µM
7,CCN(CC)CCOc1ccc(-n2c3c(c4ccc(O)cc4c2=O)C(=O)c2cc(O)ccc2-3)cc1,4 µM
8,CCN(CC)CCCOc1ccc(-n2c3c(c4ccc(OC)cc4c2=O)C(=O)c2cc(OC)ccc2-3)cc1,4.1 µM
9,CN1CCN(CCOc2ccc(-n3c4c(c5ccc(O)cc5c3=O)C(=O)c3cc(O)ccc3-4)cc2)CC1,6.1 µM

# Test system: MCF7
# Assay: Antiproliferative activity against human MCF7 cells incubated for 48 hrs by MTT assay
# Assay type: functional, cell-based
# Conditions: MCF7, 48 h
# Summary of the method: as §1
row,Structure (SMILES),IC50
1,CC/C(=C(\c1ccccc1)c1ccc(OCCN(C)C)cc1)c1ccccc1 [TAMOXIFEN],5.3 µM
2,O=C1c2cc(O)ccc2-c2c1c1ccc(O)cc1c(=O)n2-c1ccc(OCCN2CCOCC2)cc1,> 100 µM
3,CCN(CC)CCOc1ccc(-n2c3c(c4ccc(O)cc4c2=O)C(=O)c2cc(O)ccc2-3)cc1,0.8 µM

# Results, then the compound that gave them:
row,IC50,Structure (SMILES)
1,> 100 µM,COc1ccc2c(c1)C(=O)c1c-2n(-c2ccc(OCCN3CCOCC3)cc2)c(=O)c2cc(OC)ccc12
2,7.8 µM,COc1ccc2c(c1)C(=O)c1c-2n(-c2ccc(OCCCN3CCCCC3)cc2)c(=O)c2cc(OC)ccc12
3,3.2 µM,COc1ccc2c(c1)C(=O)c1c-2n(-c2ccc(OCCCN3CCCC3)cc2)c(=O)c2cc(OC)ccc12
4,0.7 µM,CCN(CC)CCOc1ccc(-n2c3c(c4ccc(OC)cc4c2=O)C(=O)c2cc(OC)ccc2-3)cc1
5,2.3 µM,CCN(CC)CCCOc1ccc(-n2c3c(c4ccc(OC)cc4c2=O)C(=O)c2cc(OC)ccc2-3)cc1
6,2.5 µM,CN1CCN(CCOc2ccc(-n3c4c(c5ccc(O)cc5c3=O)C(=O)c3cc(O)ccc3-4)cc2)CC1

# Target: Vascular endothelial growth factor receptor 2 (Homo sapiens, UniProt P35968)
# Conditions: not given
# Vascular endothelial growth factor receptor 2, sequence (P35968 whole entry): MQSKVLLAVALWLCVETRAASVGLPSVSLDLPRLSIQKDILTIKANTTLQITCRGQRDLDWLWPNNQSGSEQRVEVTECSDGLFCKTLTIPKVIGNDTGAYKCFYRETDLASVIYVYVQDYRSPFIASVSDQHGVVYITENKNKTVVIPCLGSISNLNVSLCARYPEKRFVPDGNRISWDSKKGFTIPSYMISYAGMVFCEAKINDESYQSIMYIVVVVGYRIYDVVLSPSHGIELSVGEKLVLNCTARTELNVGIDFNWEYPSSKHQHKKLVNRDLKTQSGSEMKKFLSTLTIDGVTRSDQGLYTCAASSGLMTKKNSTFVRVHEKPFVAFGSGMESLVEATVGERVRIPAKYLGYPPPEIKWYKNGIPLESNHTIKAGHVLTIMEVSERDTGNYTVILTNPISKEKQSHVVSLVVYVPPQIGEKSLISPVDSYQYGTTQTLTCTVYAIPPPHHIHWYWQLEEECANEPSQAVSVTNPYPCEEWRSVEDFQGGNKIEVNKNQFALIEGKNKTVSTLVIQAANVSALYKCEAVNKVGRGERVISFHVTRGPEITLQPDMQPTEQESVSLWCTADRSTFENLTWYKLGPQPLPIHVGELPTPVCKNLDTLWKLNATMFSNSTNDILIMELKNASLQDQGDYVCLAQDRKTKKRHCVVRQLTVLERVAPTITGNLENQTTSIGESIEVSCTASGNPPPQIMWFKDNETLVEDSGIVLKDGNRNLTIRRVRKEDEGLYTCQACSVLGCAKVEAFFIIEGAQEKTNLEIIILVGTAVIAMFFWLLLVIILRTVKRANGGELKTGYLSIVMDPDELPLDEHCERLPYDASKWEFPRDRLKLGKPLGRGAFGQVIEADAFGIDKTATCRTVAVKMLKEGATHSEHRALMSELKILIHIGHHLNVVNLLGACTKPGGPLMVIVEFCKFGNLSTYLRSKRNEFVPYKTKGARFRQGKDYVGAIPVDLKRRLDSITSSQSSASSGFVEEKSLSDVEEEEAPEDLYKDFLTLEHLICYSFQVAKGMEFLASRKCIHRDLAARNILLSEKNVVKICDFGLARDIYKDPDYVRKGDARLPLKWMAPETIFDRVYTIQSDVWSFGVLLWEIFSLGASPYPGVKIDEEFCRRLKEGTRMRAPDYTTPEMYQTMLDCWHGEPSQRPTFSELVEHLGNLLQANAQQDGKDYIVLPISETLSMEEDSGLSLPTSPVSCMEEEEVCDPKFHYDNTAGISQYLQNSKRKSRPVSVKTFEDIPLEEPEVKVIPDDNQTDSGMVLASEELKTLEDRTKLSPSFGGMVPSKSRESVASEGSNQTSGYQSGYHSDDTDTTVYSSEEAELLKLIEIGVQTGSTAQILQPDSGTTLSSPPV
row,IC50,Structure (SMILES)
1,Not Active,COc1ccc2c(c1)C(=O)c1c-2n(-c2ccc(OCCN3CCOCC3)cc2)c(=O)c2cc(OC)ccc12
2,Not Active,O=C1c2cc(O)ccc2-c2c1c1ccc(O)cc1c(=O)n2-c1ccc(OCCN2CCOCC2)cc1
3,Not Active,COc1ccc2c(c1)C(=O)c1c-2n(-c2ccc(OCCCN3CCCCC3)cc2)c(=O)c2cc(OC)ccc12
4,Not Active,COc1ccc2c(c1)C(=O)c1c-2n(-c2ccc(OCCCN3CCCC3)cc2)c(=O)c2cc(OC)ccc12
5,Not Active,CCN(CC)CCCOc1ccc(-n2c3c(c4ccc(OC)cc4c2=O)C(=O)c2cc(OC)ccc2-3)cc1
6,Not Active,CN1CCN(CCOc2ccc(-n3c4c(c5ccc(O)cc5c3=O)C(=O)c3cc(O)ccc3-4)cc2)CC1

# Same assay, conditions: read-out: IC50
row,IC50,Structure (SMILES)
1,1.03 µM,CCN(CC)CCOc1ccc(-n2c3c(c4ccc(OC)cc4c2=O)C(=O)c2cc(OC)ccc2-3)cc1
2,0.12 µM,CCN(CC)CCOc1ccc(-n2c3c(c4ccc(O)cc4c2=O)C(=O)c2cc(O)ccc2-3)cc1
